pIC50: −log10 of the molar value.
How the values were obtained:
Type in all cases: functional
Rattus norvegicus [1] = organism: Rattus norvegicus; assay: Dose required to reduce the lowering of the arterial blood pressure caused by PAF by 50 %.; conditions: read-out: ID50 (the source's name)
In short: (§1)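 Male Sprague-Dawley rats (180–220 g) were anesthetized with pentobarbital (50 mg/kg ip), and blood pressure was recorded from the left carotid artery. Compound in saline (1 mL/kg) was given iv via a femoral vein 3 min before PAF (0.5 µg/kg iv). ID50 came from linear regression of one curve with ≥4 doses (15–85% inhibition), each point the mean of ≥2 experiments.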

Oryctolagus cuniculus = organism: Oryctolagus cuniculus; assay: Concentration required to inhibit PAF-induced maximum aggregation by 50%
In short: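 Platelet-rich plasma was prepared by centrifuging blood at 250 g for 10 min at 4 °C, then diluted with platelet-poor plasma (3000g, 10 min) to 3.5 × 10^5 platelets/mm3. Aggregation was induced with C18-PAF (1.5 × 10^-8 M) and read in an aggregometer as maximum aggregation. IC50 came from linear regression of one curve with ≥4 points (15–85% inhibition), each point the mean of 1–3 experiments.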

Rattus norvegicus [2] = assay: Dose required to reduce the lowering of the arterial blood pressure caused by PAF by 50 % in rats intravenously; conditions: iv, read-out: ID50 (the source's name); in short: as §1
Rattus norvegicus [3] = organism: Rattus norvegicus; assay: % of rats exhibiting diarrhea
In short: (§2)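 Female Wistar rats (180–220 g) were fasted overnight and given 30 mg TNBS in 0.25 mL 50% ethanol intrarectally by cannula inserted 8 cm, under anesthesia. Compounds were dosed orally in 1% methylcellulose for 5 days before induction and 24 h after. Colons were removed at 48 h and blind-scored 0–10 for macroscopic damage. Diarrhea was analyzed by χ2, means by ANOVA, and scores by Mann–Whitney.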

Rattus norvegicus [4] = organism: Rattus norvegicus; assay: Effect of compound on LTB4 production was measured in rat; in short: as §2
Rattus norvegicus [5] = organism: Rattus norvegicus; assay: Damage to the colon observed after 48 hr after colitis induction in rats; in short: as §2
Rattus norvegicus [6] = organism: Rattus norvegicus; assay: Colonic weight was measured in rats; in short: as §2
Rattus norvegicus [7] = organism: Rattus norvegicus; assay: Effect of compound on myeloperoxidase activity was evaluated in rat; in short: as §2

pIC50 (Oryctolagus cuniculus)	Compound	ED50 (Rattus norvegicus [1])	also measured
6.37	Cc1nc2cnccc2n1CC1CCN(C(=O)C(C)c2ccc(N)cc2)CC1 (stereo unspecified)	1.47 mg/kg	
7.54	Cc1nc2cnccc2n1CC1CCN(C(=O)CC(Nc2ccc(N)cc2)c2ccccc2)CC1 (stereo unspecified)	0.11 mg/kg	
6.60	Cc1nc2cnccc2n1Cc1ccc(S(=O)(=O)N(C)[C@@H](CC(C)C)C(=O)NCc2cccc(N)c2)cc1		ED50 (Rattus norvegicus [2]): 0.28 mg/kg
6.31	CCOC(=O)[C@H](CC(C)C)N(Cc1ccc(/N=N\c2ccc(O)c(C(=O)O)c2)cc1)S(=O)(=O)c1ccc(Cn2c(C)nc3cnccc32)cc1	1.31 mg/kg	
7.80	CCOC[C@H](CC(C)C)N(Cc1ccc(N)cc1)S(=O)(=O)c1ccc(Cn2c(C)nc3cnccc32)cc1		
5.92	Cc1nc2cnccc2n1CC1CCN(C(=O)/C=C/c2ccc(N)cc2)CC1	1.23 mg/kg	
5.14	Cc1nc2cnccc2n1CC1CCN(C(=O)/C=C(\c2ccccc2)c2ccc(/N=N\c3ccc(O)c(C(=O)O)c3)cc2)CC1		
7.12	Cc1nc2cnccc2n1CC1CCN(C(=O)CN(c2ccccc2)S(=O)(=O)c2ccc(N)cc2)CC1		
5.89	CCOC[C@H](CC(C)C)N(C(=O)c1ccc(N)cc1)S(=O)(=O)c1ccc(Cn2c(C)nc3cnccc32)cc1		ED50 (Rattus norvegicus [2]): 0.3 mg/kg
6.72	Cc1nc2cnccc2n1CC1CCN(C(=O)/C=C(/c2ccccc2)c2cccc(N)c2)CC1		
7.72	Cc1nc2cnccc2n1CC1CCN(C(=O)CC(C)(C)c2ccc(N)cc2)CC1		
7.13	CCOC(=O)C(CC(=O)N1CCC(Cn2c(C)nc3cnccc32)CC1)c1ccc(N)cc1 (stereo unspecified)	0.56 mg/kg	
5.80	Cc1nc2cnccc2n1CC1CCN(C(=O)CC(C)(C)c2ccc(/N=N\c3ccc(O)c(C(=O)O)c3)cc2)CC1	0.11 mg/kg	
7.96	Cc1nc2cnccc2n1CC1CCN(C(=O)CC(C)c2ccc(N)cc2)CC1 (stereo unspecified)	0.24 mg/kg	
6.21	Cc1nc2cnccc2n1CC1CCN(C(=O)CN(CC(C)C)S(=O)(=O)c2ccc(N)cc2)CC1		ED50 (Rattus norvegicus [2]): 0.029 mg/kg
6.40	CCOC[C@H](CC(C)C)N(Cc1ccc(/N=N\c2ccc(O)c(C(=O)O)c2)cc1)S(=O)(=O)c1ccc(Cn2c(C)nc3cnccc32)cc1	2.51 mg/kg	
7.49	CCOC(=O)[C@H](Cc1ccc(N)cc1)NC(=O)N1CCC(Cn2c(C)nc3cnccc32)CC1	1.13 mg/kg	
5.83	CCOC(=O)[C@H](CC(C)C)N(C(=O)c1ccc(/N=N\c2ccc(O)c(C(=O)O)c2)cc1)S(=O)(=O)c1ccc(Cn2c(C)nc3cnccc32)cc1	0.47 mg/kg	
5.80	Cc1nc2cnccc2n1CC1CCN(C(=O)NC(C)c2ccc(N)cc2)CC1 (stereo unspecified)		

pIC50 (Oryctolagus cuniculus)	Compound	ED50 (Rattus norvegicus [1])	also measured
5.66	Cc1nc2cnccc2n1CC1CCN(C(=O)CC(NC(=O)c2ccc(N)cc2)c2ccccc2)CC1 (stereo unspecified)	0.19 mg/kg	
7.77	CCOC(=O)[C@H](CC(C)C)N(Cc1cccc(N)c1)S(=O)(=O)c1ccc(Cn2c(C)nc3cnccc32)cc1	0.043 mg/kg	
5.90	Cc1nc2cnccc2n1CC1CCN(C(=O)CN(C)C(=O)c2ccc(N)cc2)CC1		
7.92	CCOC(=O)[C@H](CC(C)C)N(Cc1ccc(N)cc1)S(=O)(=O)c1ccc(Cn2c(C)nc3cnccc32)cc1		
6.13	CCOC(=O)[C@H](Cc1ccc(N)cc1)NS(=O)(=O)c1ccc(Cn2c(C)nc3cnccc32)cc1		ED50 (Rattus norvegicus [2]): 0.19 mg/kg
5.81	Cc1nc2cnccc2n1CC1CCN(C(=O)NCc2ccc(N)cc2)CC1	2.42 mg/kg	
6.52	Cc1nc2cnccc2n1Cc1ccc(S(=O)(=O)N(C)c2cccc(N)c2)cc1		ED50 (Rattus norvegicus [2]): 0.22 mg/kg
6.60	CCOC(=O)N(CC(=O)N1CCC(Cn2c(C)nc3cnccc32)CC1)c1ccc(N)cc1		
7.22	C/C(=C\C(=O)N1CCC(Cn2c(C)nc3cnccc32)CC1)c1ccc(N)cc1	0.17 mg/kg	
8.30	Cc1nc2cnccc2n1CC1CCN(C(=O)/C=C(\c2ccccc2)c2ccc(N)cc2)CC1	0.01 mg/kg	
6.92	Cc1nc2cnccc2n1Cc1ccc(S(=O)(=O)N[C@@H](CC(C)C)C(=O)NCc2ccc(N)cc2)cc1		ED50 (Rattus norvegicus [2]): 0.075 mg/kg
8.10	Cc1nc2cnccc2n1CC1CCN(C(=O)/C=C(/c2ccccc2)c2ccc(N)cc2)CC1	0.029 mg/kg	
5.39	Cc1nc2cnccc2n1CC1CCN(C(=O)/C=C(/c2ccccc2)c2ccc(/N=N\c3ccc(O)c(C(=O)O)c3)cc2)CC1	2.81 mg/kg	Animals (Rattus norvegicus [3]): <25%; Production (Rattus norvegicus [4]): <4.5 ng (g of tissue)-1; Damage score (Rattus norvegicus [5]): <7.5 0-10; Colonic weight (Rattus norvegicus [6]): <149.6 mg/cm; Activity (Rattus norvegicus [7]): <445.9 U (g of tissue)-1
7.52	CCOC(=O)[C@H](CC(C)C)N(C(=O)c1ccc(N)cc1)S(=O)(=O)c1ccc(Cn2c(C)nc3cnccc32)cc1		
6.57	CCOC(=O)NC(CC(=O)N1CCC(Cn2c(C)nc3cnccc32)CC1)c1ccc(N)cc1 (stereo unspecified)	0.13 mg/kg	
< 3.70	O=C(O)c1cc(/N=N/c2ccc(S(=O)(=O)Nc3ccccn3)cc2)ccc1O [SULFASALAZINE]		Animals (Rattus norvegicus [3]): 62.5%; Damage score (Rattus norvegicus [5]): 8 0-10; Colonic weight (Rattus norvegicus [6]): 154.4 mg/cm; Activity (Rattus norvegicus [7]): 683.3 U (g of tissue)-1
5.40	Cc1nc2cnccc2n1CC1CCN(C(=O)CN(c2ccccc2)S(=O)(=O)c2ccc(/N=N\c3ccc(O)c(C(=O)O)c3)cc2)CC1	0.19 mg/kg	
< 3.70	O=C(O)CCNC(=O)c1ccc(/N=N/c2ccc(O)c(C(=O)O)c2)cc1 [BALSALAZIDE]		
